From ChEMBL document CHEMBL1137015, “Improved, selective, human intestinal carboxylesterase inhibitors designed to modulate 7-ethyl-10-[4-(1-piperidino)-1-piperidino]carbonyloxycamptothecin (Irinotecan; CPT-11) toxicity” (J Med Chem, 2009) come the findings set out here.

Structures are written as SMILES. Active and inactive are the calls of the source.

Assay [1] in a line: Inhibition of human intestinal CE-mediated O-nitrophenyl acetate hydrolysis by spectrophotometry. An outline of the steps:
(§1)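 Enzyme activity read spectrophotometrically as release of o-nitrophenol from o-nitrophenyl acetate across increasing inhibitor concentrations. Inhibitors were freshly dissolved in DMSO, typically as 10mM stocks. Fractional inhibition was plotted against inhibitor concentration and fitted to a partial-inhibition equation including Ks, α and β. Inhibition mode was chosen by Akaike's information criteria, and Ki was taken from the best-fit model.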

A further assay addresses T1, Liver carboxylesterase 1 (Homo sapiens, UniProt P23141).
T1 sequence (P23141 whole entry): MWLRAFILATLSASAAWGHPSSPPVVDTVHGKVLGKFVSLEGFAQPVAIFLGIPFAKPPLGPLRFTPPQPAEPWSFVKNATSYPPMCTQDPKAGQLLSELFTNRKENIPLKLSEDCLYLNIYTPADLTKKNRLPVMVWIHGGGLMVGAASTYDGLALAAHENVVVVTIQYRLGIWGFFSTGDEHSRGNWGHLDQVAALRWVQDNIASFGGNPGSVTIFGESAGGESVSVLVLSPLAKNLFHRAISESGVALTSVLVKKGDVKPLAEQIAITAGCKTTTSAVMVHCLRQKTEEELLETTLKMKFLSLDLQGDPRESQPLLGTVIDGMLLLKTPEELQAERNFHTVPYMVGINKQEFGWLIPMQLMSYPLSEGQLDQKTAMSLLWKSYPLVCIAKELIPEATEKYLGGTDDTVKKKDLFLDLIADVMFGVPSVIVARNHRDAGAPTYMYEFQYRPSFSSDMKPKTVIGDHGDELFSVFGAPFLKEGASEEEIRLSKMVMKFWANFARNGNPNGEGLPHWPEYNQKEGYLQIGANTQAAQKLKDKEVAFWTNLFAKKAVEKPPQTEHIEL
Kind of assay: Inhibition of human liver CE1-mediated O-nitrophenyl acetate hydrolysis by spectrophotometry. An outline of the steps:
as §1

Assay [2] can be described thus: Inhibition of human intestinal CE-mediated irinotecan hydrolysis. An outline of the steps:
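Human intestinal CE (25 U per reaction; 1 U converts 1 nmole o-nitrophenyl acetate/min) with 20µM CPT-11 in 50mM Hepes pH7.4, inhibitor 1nM to 100µM. Incubated 37°C for 5 min, stopped with cold acidified methanol, centrifuged. SN-38 measured by reverse phase HPLC. Fractional inhibition fitted to partial inhibition equation, model chosen by Akaike's criteria, Ki from best fit.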

The target in assay [3] is Acetylcholinesterase (Homo sapiens) (UniProt P22303). Nature of the assay: Inhibition of human AchE using acetylthiocholine as substrate by spectrophotometric multiwell plate assay.
Sequence of Acetylcholinesterase (Homo sapiens) (P22303 whole entry): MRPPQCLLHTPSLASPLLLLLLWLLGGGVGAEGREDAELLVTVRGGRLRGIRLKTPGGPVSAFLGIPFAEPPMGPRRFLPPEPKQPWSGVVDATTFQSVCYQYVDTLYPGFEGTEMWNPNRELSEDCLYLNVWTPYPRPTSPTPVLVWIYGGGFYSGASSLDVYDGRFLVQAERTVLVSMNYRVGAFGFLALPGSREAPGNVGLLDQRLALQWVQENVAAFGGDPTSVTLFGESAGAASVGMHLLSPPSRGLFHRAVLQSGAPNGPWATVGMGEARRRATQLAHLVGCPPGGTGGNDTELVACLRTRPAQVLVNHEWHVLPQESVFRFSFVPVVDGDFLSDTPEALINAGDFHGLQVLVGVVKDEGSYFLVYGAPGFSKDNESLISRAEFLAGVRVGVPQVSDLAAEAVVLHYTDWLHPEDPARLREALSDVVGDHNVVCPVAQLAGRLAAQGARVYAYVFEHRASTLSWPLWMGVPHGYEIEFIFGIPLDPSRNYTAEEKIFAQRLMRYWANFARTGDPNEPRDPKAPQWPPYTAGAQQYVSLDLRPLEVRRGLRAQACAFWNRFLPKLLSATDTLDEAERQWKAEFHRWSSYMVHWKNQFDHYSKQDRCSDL
The target of assay [4] is Cholinesterase (Homo sapiens) (UniProt P06276). Kind of assay: Inhibition of human BchE using butyrylthiocholine as substrate by spectrophotometric multiwell plate assay.
Sequence of Cholinesterase (Homo sapiens) (P06276 whole entry): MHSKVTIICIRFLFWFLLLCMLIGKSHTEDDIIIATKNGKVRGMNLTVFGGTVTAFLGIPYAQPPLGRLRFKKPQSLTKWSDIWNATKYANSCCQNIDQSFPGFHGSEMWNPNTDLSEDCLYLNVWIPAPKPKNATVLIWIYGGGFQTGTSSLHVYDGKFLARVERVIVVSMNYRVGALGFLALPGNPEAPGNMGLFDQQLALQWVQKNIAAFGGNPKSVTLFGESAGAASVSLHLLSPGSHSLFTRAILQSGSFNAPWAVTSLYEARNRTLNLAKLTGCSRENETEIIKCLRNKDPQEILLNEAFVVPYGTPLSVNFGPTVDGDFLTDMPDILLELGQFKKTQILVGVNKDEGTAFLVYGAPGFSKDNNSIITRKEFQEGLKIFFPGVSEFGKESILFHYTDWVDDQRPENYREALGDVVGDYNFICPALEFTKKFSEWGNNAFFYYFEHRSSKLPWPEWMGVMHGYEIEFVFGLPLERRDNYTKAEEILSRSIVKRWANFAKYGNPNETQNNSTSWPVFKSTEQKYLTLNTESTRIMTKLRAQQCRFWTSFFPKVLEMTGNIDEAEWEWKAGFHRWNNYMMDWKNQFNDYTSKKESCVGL

For the compound `O=S(=O)(Nc1ccc2c(c1)Cc1cc(NS(=O)(=O)c3ccc(Cl)cc3)ccc1-2)c1ccc(Cl)cc1`, the results for the inhibitory constant (Ki) (in assay [1]; at Liver carboxylesterase 1; in assay [2]) were 23.5 nM, above 100000 nM and 37.7 nM, respectively. For the same compound, the result in assay [3] and in assay [4] was inactive.
In the case of `O=S(=O)(Nc1ccc2c(c1)Cc1cc(NS(=O)(=O)c3cc(F)c(F)c(F)c3)ccc1-2)c1cc(F)c(F)c(F)c1`, the Ki in assay [1] is 18.6 nM; at Liver carboxylesterase 1, above 100000 nM; in assay [2], 58.1 nM. Moreover, the outcome in assay [3] and in assay [4] was inactive.
In the case of `O=S(=O)(Nc1ccc2c(c1)Cc1cc(NS(=O)(=O)c3cccc(Cl)c3)ccc1-2)c1cccc(Cl)c1`, the Ki is 13.9 nM in assay [1], above 100000 nM on Liver carboxylesterase 1 and 52.8 nM in assay [2]. For the same compound, the outcome in assay [3] and in assay [4] was inactive.
For `O=S(=O)(Nc1c(F)c(F)c(NS(=O)(=O)c2ccc(Br)cc2)c(F)c1F)c1ccc(Br)cc1`, the Ki is 23.4 nM in assay [1], above 100000 nM at Liver carboxylesterase 1 and 28 nM in assay [2]. The result in assay [3] and in assay [4] was inactive.
Consider `Cc1c(C)c(NS(=O)(=O)c2cc(Cl)cc(Cl)c2)c(C)c(C)c1NS(=O)(=O)c1cc(Cl)cc(Cl)c1`, for which the Ki in assay [1] is 2600 nM; on Liver carboxylesterase 1, above 100000 nM; in assay [2] it was above 100000 nM. The result in assay [3] and in assay [4] was inactive.
Consider `O=S(=O)(Nc1ccc(NS(=O)(=O)c2c(F)cccc2F)cc1)c1c(F)cccc1F`, for which the Ki was 5260 nM in assay [1], above 100000 nM on Liver carboxylesterase 1 and above 100000 nM in assay [2]. In addition, the result in assay [3] and in assay [4] was inactive.

In general, Ki refers to a measure of affinity in units of concentration, obtained from inhibition or displacement. Low values mean a stronger hold on the target, high ones a looser hold on the target.
